Rows were chosen to be rich in hits. Some 2.6% of all compounds tested hit in one or more screens of this group.
SENP8 block-1: SENP8 protease inhibition; Q96LD8; purified SENP8, Z-RLRGG-aminoluciferin cleavage, luminescence; inhibition, % at 10 µM; 330,000 tested, 1.2% active; AID 2540; in the data active = inhibition above about 50%
Target sequence (Q96LD8 whole entry, looked up): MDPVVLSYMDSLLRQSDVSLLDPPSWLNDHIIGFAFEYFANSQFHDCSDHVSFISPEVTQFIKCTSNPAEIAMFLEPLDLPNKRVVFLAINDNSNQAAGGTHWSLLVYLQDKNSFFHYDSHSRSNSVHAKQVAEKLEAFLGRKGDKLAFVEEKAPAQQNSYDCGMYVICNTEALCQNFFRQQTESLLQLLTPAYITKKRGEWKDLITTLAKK
SENP7 inh: inhibitors of human SENP7 protease | AID 434973 | inhibition, % at 5 µM | 330,000 tested, 1.5% active | recombinant SENP7, Z-RLRGG-aminoluciferin luminescence, 40 min | Q9BQF6;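 active = inhibition above about 50% at the single test dose, limit read from the data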;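 also: plate controls were DMSO with enzyme for no effect and no enzyme buffer wells for full effect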
SENP1 inh: SENP1 (human) catalytic domain inhibition; Q9P0U3; AID 624204; inhibition, % at 10 µM; 360,000 tested, 0.21% active; recombinant SENP1 catalytic domain, CyPet-SUMO1-YPet FRET cleavage;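 active = inhibition at least 30% at 10 µM, raw YFP signal under a set limit, fluorescence ratio 0.5 to 1.5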;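 also: 0% = enzyme with DMSO and 100% = no enzyme wells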
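System: Recombinant human SENP1 catalytic domain, His6-tagged | Incubation: Enzyme reaction for 50 min at room temperature, dark | Medium: Tris pH 8 with BME, BSA, NP40 and catalase | Also added: 25 nM SUMO1 FRET substrate | Compound: 10 µM single point, 0.5% DMSO | Measured by: FRET fluorescence in CFP and YFP emission channels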
SENP8 block-2: blocks human SENP8 cleavage of Nedd8 substrate; Q96LD8; recombinant SENP8, Nedd8 substrate fluorescence; inhibition, % at 20 µM; 360,000 tested, 0.64% active; in the data active = inhibition mostly above about 40%, no sharp cut-off; inactive = mostly below about 27%
Platelet DG rel: platelet dense granule release activity; human platelet-rich plasma, SFLLRN dense granule ATP release, luminescence; inhibition, %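 (compounds screened at 7.5 µM in platelet-rich plasma)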; 300,000 tested, 0.22% active;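 active = mean replicate score, as percent of positive control, at or above 50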
SENP6 block: SENP6 protease inhibition; AID 2599; Q9GZR1; 330,000 tested, 1.8% active; Recombinant SENP6 catalytic domain, aminoluciferin luminescence; inhibition, % at 10 µM;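 active = inhibition above about 50% at the single tested dose, limit read from the data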;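 also: plate controls were DMSO wells with enzyme for no effect and DMSO wells lacking enzyme for full effect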
SENP8 confirm: human SENP8 inhibition, confirmed. shares compounds with SENP7 inh. Recombinant SENP8, Z-RLRGG-aminoluciferin luminescence, 60 min. inhibition, % at 12.5 µM. 6,200 tested, 40% active. AID 488912;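 active = mean inhibition across replicates above about 50%, limit read from the data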
SENP6 conf: human SENP6 inhibition, confirmed; shares compounds with SENP7 inh; recombinant SENP6, Z-RLRGG-aminoluciferin luminescence; inhibition, % at 12.5 µM; 6,200 tested, 58% active; AID 488915
SENP7 confirm: human SENP7 inhibition, confirmed. shares compounds with SENP7 inh. recombinant SENP7, Z-RLRGG-aminoluciferin luminescence, 40 min. inhibition, % at 12.5 µM. 6,200 tested, 69% active. AID 488917
Casp3 select: caspase-3 inhibition (SENP selectivity assay); AID 488918; 6,200 tested, 60% active; shares compounds with SENP7 inh; inhibition, % at 12.5 µM; purified caspase-3, Z-DEVD-aminoluciferin luminescence, 60 min;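 active = mean inhibition above about 50%, limit read from the data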;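 also: plate controls were enzyme with DMSO for no effect and wells without caspase-3 for full effect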
Target sequence (P42574 28-227 limits assumed): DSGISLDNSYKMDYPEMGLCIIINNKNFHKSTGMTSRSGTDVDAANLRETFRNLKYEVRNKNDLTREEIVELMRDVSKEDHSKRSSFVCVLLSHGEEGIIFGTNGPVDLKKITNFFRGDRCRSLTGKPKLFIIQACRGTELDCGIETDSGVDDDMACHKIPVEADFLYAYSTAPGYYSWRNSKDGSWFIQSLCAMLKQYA
SENP luc ctr: interferes with luciferase luminescence in SENP counter-screen; inhibition, % at 12.5 µM; 6,200 tested, 39% active; shares compounds with SENP7 inh; AID 488919; Pre-incubated SENP8/Z-RLRGG-aminoluciferin, luciferase luminescence interference;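 active = mean inhibition above about 50% when retested at one dose, limit read from the data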;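 also: plate controls were DMSO wells with completed reaction for no effect and substrate without enzyme for full effect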
* hit, by the source's call; i = inactive; . = not tested or not shown.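 The calls were made as follows, unless noted: active = mean inhibition above about 50% in the one-dose retest (limit read from the data); inactive = the rest.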

SMILES	SENP8 block-1	SENP7 inh	SENP1 inh	SENP8 block-2	Platelet DG rel	SENP6 block	SENP8 confirm	SENP6 conf	SENP7 confirm	Casp3 select	SENP luc ctr
Cc1cc([N+](=O)[O-])nn1CCCC(=O)Nc1cccc(Cl)c1Cl	-2.4	-4.7	3.8	1.5	-0.1	-5.3	.	.	.	.	.
Cc1ccc(C(=O)Nc2cccc(-c3ccc(N4CCOCC4)nn3)c2)cc1[N+](=O)[O-]	50.4*	62.9*	0.1	-6.3	12.6	66.9*	-6.0	-4.1	-4.1	7.4	5.7
c1ccc(-c2noc(-c3cccc4ccccc34)n2)cc1	11.5	49.2	-0.4	-396.5	8.8	30.7	.	.	.	.	.
CCn1ccc(C(=O)Nc2ccccc2Cl)n1	14.7	50.5*	3.1	18.1	4.2	52.9*	34.1	37.9	75.6*	72.1*	56.4*
CCOC(=O)c1c(C)oc2c1C(=O)c1ccccc1C2=O	16.7	10.2	0.3	38.9	0.5	48.9	.	.	.	.	.
Cc1occc1C(=O)N/N=C/c1ccc(N(C)C)cc1	96.4*	97.9*	-6.3	-449.7	77.9*	96.1*	10.8	100.2*	103.6*	99.1*	98.0*
CCOC(=O)C1CCN(Cc2cnc(Oc3ccc(C(C)(C)C)cc3)s2)CC1	1.3	102.1*	0.6	11.5	-0.8	3.8	2.9	0.2	1.3	1.4	-1.6
CCc1cccc2c(C(=O)COC(=O)c3ccccc3)c[nH]c12	24.9	53.3*	2.3	17.6	6.9	60.3*	7.3	5.2	73.4*	23.2	46.1
COc1ccc2cc(-c3cc(C(=O)O)c4ccccc4n3)ccc2c1	54.1*	62.5*	-1.9	i	30.1	82.7*	73.1*	72.3*	87.8*	81.4*	39.6
Cn1c(CSc2nc3ccccc3s2)nnc1SCC(=O)NCCN1CCOCC1	-3.1	75.6*	-1.3	10.5	0.2	3.5	9.8	7.7	4.7	1.2	3.9
Brc1ccc(N=NNc2ccccc2)cc1	12.0	20.4	0.2	37.8	-3.1	51.2*	67.8*	74.4*	88.5*	28.5	46.5
CCOc1ccc(NC(=S)Nc2ccc(OCC)cc2)cc1	-10.3	-5.9	1.4	6.3	3.7	-13.1	.	.	.	.	.
Oc1ccccc1C=NNc1nc2ccccc2s1	.	.	-49.8	-124.5	.	.	.	.	.	.	.
O=C(CCC(=O)Nc1cccc([N+](=O)[O-])c1)N/N=C/c1cccs1	2.0	-4.0	2.7	9.9	.	7.6	.	.	.	.	.
c1ccc(Nc2nc3ccccc3o2)cc1	89.8*	96.8*	-1.9	10.5	4.6	96.7*	10.4	96.8*	-1.1	92.6*	94.3*
Cc1c(C)c2ccc(OCc3ccc(C(=O)O)o3)c(C)c2oc1=O	65.2*	50.4*	-1.5	-298.7	-4.1	77.0*	8.9	66.0*	79.4*	16.4	56.6*
CC(=O)/C(N=Nc1ccc(SC(F)F)cc1)=C(\C)O	45.1	48.3	1.0	24.1	-0.3	66.1*	46.5	64.1*	59.9*	62.4*	39.0
O=C(Nc1ccc(F)cc1)/C(Cl)=C/c1ccccc1	78.6*	87.7*	0.7	11.4	7.7	2.8	-10.7	79.4*	95.5*	72.3*	13.5
Cc1cccc(C(=O)O/N=C2\CCCc3ccccc32)c1	64.7*	90.1*	0.6	4.3	-0.6	91.6*	42.9	88.3*	97.8*	77.8*	63.5*
CC1CCN(C(=O)Nc2ccc3nsnc3c2)CC1	-3.5	0.5	21.5	-316.0	-6.2	-11.4	.	.	.	.	.
